{"source": "ChEMBL document CHEMBL1148178", "about": "“Dicranin, an antimicrobial and 15-lipoxygenase inhibitor from the moss Dicranum scoparium” (1993)", "type_in_all_cases": "functional", "settings_in_all_cases": "read-out: Diameter of inhibition zone", "key": {"Bacillus cereus [1]": {"test_system": "Bacillus cereus", "test": "Antibacterial activity against Bacillus cereus NCIB 3329 at 100 ug/disk after 24 hrs by disk diffusion assay", "in_short": "(§1)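 Sterile 6 mm filter-paper disc bearing sample set in the centre of a Petri dish of 15 ml plate count agar. Overlaid with 3 ml soft nutrient agar (nutrient broth + 0.7% agar) seeded with 1% of a 16–18 h culture of the test strain. Read-out is the diameter of the growth-free zone around the disc.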"}, "Bacillus cereus [2]": {"test_system": "Bacillus cereus", "test": "Antibacterial activity against Bacillus cereus NCIB 3329 at 75 ug/disk after 24 hrs by disk diffusion assay", "in_short": "as §1"}, "Bacillus cereus [3]": {"test_system": "Bacillus cereus", "test": "Antibacterial activity against Bacillus cereus NCIB 3329 at 50 ug/disk after 24 hrs by disk diffusion assay", "in_short": "as §1"}, "Bacillus cereus [4]": {"test_system": "Bacillus cereus", "test": "Antibacterial activity against Bacillus cereus NCIB 3329 at 25 ug/disk after 24 hrs by disk diffusion assay", "in_short": "as §1"}, "Bacillus cereus [5]": {"test_system": "Bacillus cereus", "test": "Antibacterial activity against Bacillus cereus NCIB 3329 at 10 ug/disk after 24 hrs by disk diffusion assay", "in_short": "as §1"}, "Bacillus subtilis [6]": {"test_system": "Bacillus subtilis", "test": "Antibacterial activity against Bacillus subtilis NCIB 3610 at 1000 ug/disk after 24 hrs by disk diffusion assay", "in_short": "as §1"}, "Bacillus subtilis [7]": {"test_system": "Bacillus subtilis", "test": "Antibacterial activity against Bacillus subtilis NCIB 3610 at 500 ug/disk after 24 hrs by disk diffusion assay", "in_short": "as §1"}, "Bacillus subtilis [8]": {"test_system": "Bacillus subtilis", "test": "Antibacterial activity against Bacillus subtilis NCIB 3610 at 250 ug/disk after 24 hrs by disk diffusion assay", "in_short": "as §1"}, "Bacillus subtilis [9]": {"test_system": "Bacillus subtilis", "test": "Antibacterial activity against Bacillus subtilis NCIB 3610 at 125 ug/disk after 24 hrs by disk diffusion assay", "in_short": "as §1"}, "Bacillus subtilis [10]": {"test_system": "Bacillus subtilis", "test": "Antibacterial activity against Bacillus subtilis NCIB 3610 at 100 ug/disk after 24 hrs by disk diffusion assay", "in_short": "as §1"}, "Bacillus subtilis [11]": {"test_system": "Bacillus subtilis", "test": "Antibacterial activity against Bacillus subtilis NCIB 3610 at 75 ug/disk after 24 hrs by disk diffusion assay", "in_short": "as §1"}, "Bacillus subtilis [12]": {"test_system": "Bacillus subtilis", "test": "Antibacterial activity against Bacillus subtilis NCIB 3610 at 50 ug/disk after 24 hrs by disk diffusion assay", "in_short": "as §1"}, "Bacillus subtilis [13]": {"test_system": "Bacillus subtilis", "test": "Antibacterial activity against Bacillus subtilis NCIB 3610 at 25 ug/disk after 24 hrs by disk diffusion assay", "in_short": "as §1"}, "Bacillus subtilis [14]": {"test_system": "Bacillus subtilis", "test": "Antibacterial activity against Bacillus subtilis NCIB 3610 at 10 ug/disk after 24 hrs by disk diffusion assay", "in_short": "as §1"}, "Staphylococcus aureus [15]": {"test_system": "Staphylococcus aureus", "test": "Antibacterial activity against Staphylococcus aureus T-AQ 49/YF29 at 1000 ug/disk after 24 hrs by disk diffusion assay", "in_short": "as §1"}, "Staphylococcus aureus [16]": {"test_system": "Staphylococcus aureus", "test": "Antibacterial activity against Staphylococcus aureus T-AQ 49/YF29 at 500 ug/disk after 24 hrs by disk diffusion assay", "in_short": "as §1"}, "Staphylococcus aureus [17]": {"test_system": "Staphylococcus aureus", "test": "Antibacterial activity against Staphylococcus aureus T-AQ 49/YF29 at 250 ug/disk after 24 hrs by disk diffusion assay", "in_short": "as §1"}, "Staphylococcus aureus [18]": {"test_system": "Staphylococcus aureus", "test": "Antibacterial activity against Staphylococcus aureus T-AQ 49/YF29 at 125 ug/disk after 24 hrs by disk diffusion assay", "in_short": "as §1"}, "Staphylococcus aureus [19]": {"test_system": "Staphylococcus aureus", "test": "Antibacterial activity against Staphylococcus aureus T-AQ 49/YF29 at 100 ug/disk after 24 hrs by disk diffusion assay", "in_short": "as §1"}, "Staphylococcus aureus [20]": {"test_system": "Staphylococcus aureus", "test": "Antibacterial activity against Staphylococcus aureus T-AQ 49/YF29 at 75 ug/disk after 24 hrs by disk diffusion assay", "in_short": "as §1"}, "Staphylococcus aureus [21]": {"test_system": "Staphylococcus aureus", "test": "Antibacterial activity against Staphylococcus aureus T-AQ 49/YF29 at 50 ug/disk after 24 hrs by disk diffusion assay", "in_short": "as §1"}, "Staphylococcus aureus [22]": {"test_system": "Staphylococcus aureus", "test": "Antibacterial activity against Staphylococcus aureus T-AQ 49/YF29 at 25 ug/disk after 24 hrs by disk diffusion assay", "in_short": "as §1"}, "Staphylococcus aureus [23]": {"test_system": "Staphylococcus aureus", "test": "Antibacterial activity against Staphylococcus aureus T-AQ 49/YF29 at 10 ug/disk after 24 hrs by disk diffusion assay", "in_short": "as §1"}, "Enterococcus faecalis [24]": {"test_system": "Enterococcus faecalis", "test": "Antibacterial activity against Streptococcus faecalis NCIB 775 at 75 ug/disk after 24 hrs by disk diffusion assay", "in_short": "(§2)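 Test material loaded onto 6 mm sterile filter-paper discs. Each disc sits at the centre of a plate of 15 ml plate count agar overlaid with 3 ml soft nutrient agar (nutrient broth + 0.7% agar) carrying 1% of a 16–18 h culture. Activity is read as the diameter of the no-growth zone around the disc.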"}, "Enterococcus faecalis [25]": {"test_system": "Enterococcus faecalis", "test": "Antibacterial activity against Streptococcus faecalis NCIB 775 at 50 ug/disk after 24 hrs by disk diffusion assay", "in_short": "as §2"}, "Enterococcus faecalis [26]": {"test_system": "Enterococcus faecalis", "test": "Antibacterial activity against Streptococcus faecalis NCIB 775 at 25 ug/disk after 24 hrs by disk diffusion assay", "in_short": "as §2"}, "Enterococcus faecalis [27]": {"test_system": "Enterococcus faecalis", "test": "Antibacterial activity against Streptococcus faecalis NCIB 775 at 10 ug/disk after 24 hrs by disk diffusion assay", "in_short": "as §1"}}, "data": [{"smiles": "CC/C=C\\C/C=C\\C/C=C\\CC#CCCCCC(=O)O", "note": "[DICRANIN]", "values": [{"measurement": "zone of inhibition at 100 µg/disc", "setting": "Bacillus cereus [1]", "result": 15, "unit": "mm"}, {"measurement": "zone of inhibition at 75 µg/disc", "setting": "Bacillus cereus [2]", "result": 11, "unit": "mm"}, {"measurement": "zone of inhibition at 50 µg/disc", "setting": "Bacillus cereus [3]", "result": 10, "unit": "mm"}, {"measurement": "zone of inhibition at 25 µg/disc", "setting": "Bacillus cereus [4]", "result": 9, "unit": "mm"}, {"measurement": "zone of inhibition at 10 µg/disc", "setting": "Bacillus cereus [5]", "result": 0, "unit": "mm"}, {"measurement": "zone of inhibition at 1000 µg/disc", "setting": "Bacillus subtilis [6]", "result": 20, "unit": "mm"}, {"measurement": "zone of inhibition at 500 µg/disc", "setting": "Bacillus subtilis [7]", "result": 19, "unit": "mm"}, {"measurement": "zone of inhibition at 250 µg/disc", "setting": "Bacillus subtilis [8]", "result": 16, "unit": "mm"}, {"measurement": "zone of inhibition at 125 µg/disc", "setting": "Bacillus subtilis [9]", "result": 14, "unit": "mm"}, {"measurement": "zone of inhibition at 100 µg/disc", "setting": "Bacillus subtilis [10]", "result": 13, "unit": "mm"}, {"measurement": "zone of inhibition at 75 µg/disc", "setting": "Bacillus subtilis [11]", "result": 13, "unit": "mm"}, {"measurement": "zone of inhibition at 50 µg/disc", "setting": "Bacillus subtilis [12]", "result": 11, "unit": "mm"}, {"measurement": "zone of inhibition at 25 µg/disc", "setting": "Bacillus subtilis [13]", "result": 8, "unit": "mm"}, {"measurement": "zone of inhibition at 10 µg/disc", "setting": "Bacillus subtilis [14]", "result": 0, "unit": "mm"}, {"measurement": "zone of inhibition at 1000 µg/disc", "setting": "Staphylococcus aureus [15]", "result": 23, "unit": "mm"}, {"measurement": "zone of inhibition at 500 µg/disc", "setting": "Staphylococcus aureus [16]", "result": 22, "unit": "mm"}, {"measurement": "zone of inhibition at 250 µg/disc", "setting": "Staphylococcus aureus [17]", "result": 21, "unit": "mm"}, {"measurement": "zone of inhibition at 125 µg/disc", "setting": "Staphylococcus aureus [18]", "result": 17, "unit": "mm"}, {"measurement": "zone of inhibition at 100 µg/disc", "setting": "Staphylococcus aureus [19]", "result": 16, "unit": "mm"}, {"measurement": "zone of inhibition at 75 µg/disc", "setting": "Staphylococcus aureus [20]", "result": 12, "unit": "mm"}, {"measurement": "zone of inhibition at 50 µg/disc", "setting": "Staphylococcus aureus [21]", "result": 11, "unit": "mm"}, {"measurement": "zone of inhibition at 25 µg/disc", "setting": "Staphylococcus aureus [22]", "result": 0, "unit": "mm"}, {"measurement": "zone of inhibition at 10 µg/disc", "setting": "Staphylococcus aureus [23]", "result": 0, "unit": "mm"}, {"measurement": "zone of inhibition at 75 µg/disc", "setting": "Enterococcus faecalis [24]", "result": 13, "unit": "mm"}, {"measurement": "zone of inhibition at 50 µg/disc", "setting": "Enterococcus faecalis [25]", "result": 12, "unit": "mm"}, {"measurement": "zone of inhibition at 25 µg/disc", "setting": "Enterococcus faecalis [26]", "result": 10, "unit": "mm"}, {"measurement": "zone of inhibition at 10 µg/disc", "setting": "Enterococcus faecalis [27]", "result": 6, "unit": "mm"}]}]}
